Laboratory results taken from ChEMBL document CHEMBL5696442, “Discovery of type II inhibitors of TGFβ-activated kinase 1 (TAK1) and mitogen-activated protein kinase kinase kinase kinase 2 (MAP4K2)” (J Med Chem, 2015).

Assays:
[1] = molecular target: Tyrosine-protein kinase ABL1 (Homo sapiens, UniProt P00519); assay: Inhibition of ABL Lys1 labeling site in human Huh-7 cell lysate at 1 uM by KiNativ Profiling analysis relative to control; assay type: subcellular
[2] = molecular target: Tyrosine-protein kinase CSK (Homo sapiens, UniProt P41240); assay: Inhibition of CSK ACT labeling site harbouring VSDFGLTKEASSTQDTGKLPVK in human Huh-7 cell lysate at 1 uM by KiNativ Profiling analysis relative to control; assay type: subcellular
Sequence of Tyrosine-protein kinase CSK (P41240 2-450 limits assumed): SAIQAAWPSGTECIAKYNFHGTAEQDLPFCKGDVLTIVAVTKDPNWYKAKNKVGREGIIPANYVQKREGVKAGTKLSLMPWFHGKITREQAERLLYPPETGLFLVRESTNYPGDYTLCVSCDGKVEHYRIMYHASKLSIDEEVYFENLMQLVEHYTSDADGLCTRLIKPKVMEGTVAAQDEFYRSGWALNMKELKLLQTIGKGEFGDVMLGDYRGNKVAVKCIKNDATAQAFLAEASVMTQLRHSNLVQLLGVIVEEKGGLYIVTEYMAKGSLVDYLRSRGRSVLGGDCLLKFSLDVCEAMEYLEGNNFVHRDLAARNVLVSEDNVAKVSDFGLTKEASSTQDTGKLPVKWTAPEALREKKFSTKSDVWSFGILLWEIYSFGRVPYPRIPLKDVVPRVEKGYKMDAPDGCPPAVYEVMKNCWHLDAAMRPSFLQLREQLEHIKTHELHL

[3] = molecular target: RAC-alpha serine/threonine-protein kinase (Homo sapiens) (UniProt P31749); assay: Inhibition of AKT1 ATP Loop labeling site in human A-375 cells at 0.5 uM by KiNativ Profiling analysis relative to control; assay type: cell-based
Sequence of RAC-alpha serine/threonine-protein kinase (Homo sapiens) (P31749 whole entry): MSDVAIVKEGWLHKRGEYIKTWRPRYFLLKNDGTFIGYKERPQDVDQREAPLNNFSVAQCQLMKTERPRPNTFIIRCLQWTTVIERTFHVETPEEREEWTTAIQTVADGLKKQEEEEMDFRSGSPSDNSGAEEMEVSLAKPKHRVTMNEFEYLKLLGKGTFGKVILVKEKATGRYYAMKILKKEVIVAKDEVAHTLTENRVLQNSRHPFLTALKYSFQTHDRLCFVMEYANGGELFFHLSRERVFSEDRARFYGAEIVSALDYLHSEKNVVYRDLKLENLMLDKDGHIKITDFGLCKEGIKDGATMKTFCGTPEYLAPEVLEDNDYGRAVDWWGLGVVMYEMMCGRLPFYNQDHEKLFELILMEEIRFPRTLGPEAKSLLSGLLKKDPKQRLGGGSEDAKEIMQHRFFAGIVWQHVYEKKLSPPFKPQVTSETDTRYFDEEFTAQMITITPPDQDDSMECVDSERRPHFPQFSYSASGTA
In short: (§1)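 Live A375 melanoma cells were treated with compound at 5 or 0.5 μM, then lysed. The lysates were labeled with a lysine-reactive ATP or ADP-biotin probe. Kinase protection from probe labeling was measured by KiNativ.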

[4] = molecular target: T1, Serine/threonine-protein kinase Nek9 (Homo sapiens) (UniProt Q8TD19); assay: Inhibition of NEK9 ACT labeling site in human A-375 cells at 0.05 uM by KiNativ Profiling analysis relative to control; assay type: cell-based
T1 sequence (whole entry): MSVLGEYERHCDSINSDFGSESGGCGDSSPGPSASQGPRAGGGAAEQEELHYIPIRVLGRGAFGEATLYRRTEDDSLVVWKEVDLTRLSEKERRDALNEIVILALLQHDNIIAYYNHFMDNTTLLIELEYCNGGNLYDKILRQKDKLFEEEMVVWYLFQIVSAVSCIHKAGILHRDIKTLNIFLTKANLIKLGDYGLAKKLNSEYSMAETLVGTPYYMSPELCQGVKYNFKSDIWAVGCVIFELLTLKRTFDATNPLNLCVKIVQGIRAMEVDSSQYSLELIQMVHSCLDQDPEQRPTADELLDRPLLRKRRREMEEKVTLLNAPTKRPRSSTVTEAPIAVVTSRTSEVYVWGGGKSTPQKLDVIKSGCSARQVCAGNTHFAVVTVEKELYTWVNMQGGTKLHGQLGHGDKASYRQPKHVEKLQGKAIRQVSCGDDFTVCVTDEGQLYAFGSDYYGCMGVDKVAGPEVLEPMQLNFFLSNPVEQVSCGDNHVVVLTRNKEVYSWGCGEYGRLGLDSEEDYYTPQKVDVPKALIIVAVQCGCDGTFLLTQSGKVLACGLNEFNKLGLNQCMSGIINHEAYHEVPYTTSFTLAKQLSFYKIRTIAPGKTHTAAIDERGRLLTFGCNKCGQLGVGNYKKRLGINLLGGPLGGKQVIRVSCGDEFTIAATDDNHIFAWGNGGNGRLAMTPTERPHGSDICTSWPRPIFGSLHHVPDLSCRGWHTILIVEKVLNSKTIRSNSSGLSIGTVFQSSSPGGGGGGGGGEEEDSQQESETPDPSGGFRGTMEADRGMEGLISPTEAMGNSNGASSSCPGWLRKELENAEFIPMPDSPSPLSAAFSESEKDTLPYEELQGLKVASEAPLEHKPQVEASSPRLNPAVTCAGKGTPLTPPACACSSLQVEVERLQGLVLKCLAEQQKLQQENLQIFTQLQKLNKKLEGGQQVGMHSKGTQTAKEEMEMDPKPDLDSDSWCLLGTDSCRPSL

[5] = molecular target: Cyclin-dependent kinase 16 (Homo sapiens) (UniProt Q00536); assay: Inhibition of PFTAIRE1 Lys1 labeling site in human A-375 cells at 0.5 uM by KiNativ Profiling analysis relative to control; assay type: cell-based
Sequence of Cyclin-dependent kinase 16 (Homo sapiens) (Q00536 whole entry): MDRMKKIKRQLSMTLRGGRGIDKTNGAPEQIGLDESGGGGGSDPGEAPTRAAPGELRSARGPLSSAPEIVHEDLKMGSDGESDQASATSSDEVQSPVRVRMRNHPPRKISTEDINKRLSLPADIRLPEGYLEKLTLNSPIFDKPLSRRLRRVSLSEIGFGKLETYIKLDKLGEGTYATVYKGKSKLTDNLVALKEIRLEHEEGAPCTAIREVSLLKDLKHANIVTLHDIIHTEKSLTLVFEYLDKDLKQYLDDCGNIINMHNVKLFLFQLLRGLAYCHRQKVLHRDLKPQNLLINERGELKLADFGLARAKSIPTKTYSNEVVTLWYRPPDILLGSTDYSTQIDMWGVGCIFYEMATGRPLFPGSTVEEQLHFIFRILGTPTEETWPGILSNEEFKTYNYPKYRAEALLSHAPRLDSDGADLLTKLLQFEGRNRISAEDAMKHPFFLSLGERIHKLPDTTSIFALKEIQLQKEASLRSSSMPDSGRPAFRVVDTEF

[6] = molecular target: Cyclin-dependent kinase 17 (Homo sapiens) (UniProt Q00537); assay: Inhibition of PCTAIRE2 Lys2 labeling site in human A-375 cells at 5 uM by KiNativ Profiling analysis relative to control; assay type: cell-based
Sequence of Cyclin-dependent kinase 17 (Homo sapiens) (Q00537 whole entry, looked up): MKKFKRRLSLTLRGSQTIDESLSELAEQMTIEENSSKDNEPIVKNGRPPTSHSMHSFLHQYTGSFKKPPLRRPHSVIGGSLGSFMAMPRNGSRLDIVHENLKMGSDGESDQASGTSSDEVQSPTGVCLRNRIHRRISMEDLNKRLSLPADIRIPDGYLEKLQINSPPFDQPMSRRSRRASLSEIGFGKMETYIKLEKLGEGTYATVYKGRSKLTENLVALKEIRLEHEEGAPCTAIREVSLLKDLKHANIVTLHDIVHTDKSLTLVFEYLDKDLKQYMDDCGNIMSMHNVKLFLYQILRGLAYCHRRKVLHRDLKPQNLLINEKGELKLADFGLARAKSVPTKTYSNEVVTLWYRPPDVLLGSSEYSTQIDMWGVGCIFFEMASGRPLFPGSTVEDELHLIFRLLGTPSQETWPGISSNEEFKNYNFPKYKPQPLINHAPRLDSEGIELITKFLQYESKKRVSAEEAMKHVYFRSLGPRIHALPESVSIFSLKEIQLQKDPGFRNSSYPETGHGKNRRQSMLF

[7] = molecular target: Mitogen-activated protein kinase 7 (Homo sapiens) (UniProt Q13164); assay: Inhibition of Erk5 Lys2 labeling site in human A-375 cells at 0.5 uM by KiNativ Profiling analysis relative to control; assay type: cell-based
Sequence of Mitogen-activated protein kinase 7 (Homo sapiens) (Q13164 2-816 limits assumed): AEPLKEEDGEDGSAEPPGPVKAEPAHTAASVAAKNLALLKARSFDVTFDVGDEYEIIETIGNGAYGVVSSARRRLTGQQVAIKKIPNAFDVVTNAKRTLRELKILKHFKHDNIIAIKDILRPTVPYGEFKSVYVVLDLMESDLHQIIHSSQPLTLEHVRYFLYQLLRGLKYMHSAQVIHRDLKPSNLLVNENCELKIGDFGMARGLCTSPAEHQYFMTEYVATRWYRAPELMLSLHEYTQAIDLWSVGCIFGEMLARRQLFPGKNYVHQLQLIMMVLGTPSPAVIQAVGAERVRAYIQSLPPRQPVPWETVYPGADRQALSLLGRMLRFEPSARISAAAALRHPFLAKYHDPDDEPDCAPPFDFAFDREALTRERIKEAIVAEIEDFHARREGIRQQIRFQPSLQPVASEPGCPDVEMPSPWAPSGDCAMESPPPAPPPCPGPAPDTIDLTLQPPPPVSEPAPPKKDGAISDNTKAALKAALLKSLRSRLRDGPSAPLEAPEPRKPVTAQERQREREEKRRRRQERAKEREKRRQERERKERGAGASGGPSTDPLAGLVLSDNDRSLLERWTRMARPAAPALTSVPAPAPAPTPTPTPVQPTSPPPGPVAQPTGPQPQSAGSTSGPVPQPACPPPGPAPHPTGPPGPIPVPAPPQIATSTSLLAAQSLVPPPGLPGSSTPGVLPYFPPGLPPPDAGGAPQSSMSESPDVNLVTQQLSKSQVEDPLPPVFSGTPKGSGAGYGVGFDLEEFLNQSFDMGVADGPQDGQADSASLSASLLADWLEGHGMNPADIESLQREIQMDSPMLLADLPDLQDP
In short: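 Live A375 melanoma cells were treated with compound at 0.5 or 5 μM, then lysed. Lysates were labeled with a lysine-reactive ATP or ADP-biotin probe. The read-out was protection of each kinase probe-labeling site from labeling, relative to control.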

[8] = molecular target: Mitogen-activated protein kinase kinase kinase kinase 4 (Homo sapiens, UniProt O95819); assay: Inhibition of ZC1/HGK Lys2 labeling site in human A-375 cells at 0.5 uM by KiNativ Profiling analysis relative to control; assay type: cell-based
Sequence of Mitogen-activated protein kinase kinase kinase kinase 4 (O95819 2-1239 limits assumed): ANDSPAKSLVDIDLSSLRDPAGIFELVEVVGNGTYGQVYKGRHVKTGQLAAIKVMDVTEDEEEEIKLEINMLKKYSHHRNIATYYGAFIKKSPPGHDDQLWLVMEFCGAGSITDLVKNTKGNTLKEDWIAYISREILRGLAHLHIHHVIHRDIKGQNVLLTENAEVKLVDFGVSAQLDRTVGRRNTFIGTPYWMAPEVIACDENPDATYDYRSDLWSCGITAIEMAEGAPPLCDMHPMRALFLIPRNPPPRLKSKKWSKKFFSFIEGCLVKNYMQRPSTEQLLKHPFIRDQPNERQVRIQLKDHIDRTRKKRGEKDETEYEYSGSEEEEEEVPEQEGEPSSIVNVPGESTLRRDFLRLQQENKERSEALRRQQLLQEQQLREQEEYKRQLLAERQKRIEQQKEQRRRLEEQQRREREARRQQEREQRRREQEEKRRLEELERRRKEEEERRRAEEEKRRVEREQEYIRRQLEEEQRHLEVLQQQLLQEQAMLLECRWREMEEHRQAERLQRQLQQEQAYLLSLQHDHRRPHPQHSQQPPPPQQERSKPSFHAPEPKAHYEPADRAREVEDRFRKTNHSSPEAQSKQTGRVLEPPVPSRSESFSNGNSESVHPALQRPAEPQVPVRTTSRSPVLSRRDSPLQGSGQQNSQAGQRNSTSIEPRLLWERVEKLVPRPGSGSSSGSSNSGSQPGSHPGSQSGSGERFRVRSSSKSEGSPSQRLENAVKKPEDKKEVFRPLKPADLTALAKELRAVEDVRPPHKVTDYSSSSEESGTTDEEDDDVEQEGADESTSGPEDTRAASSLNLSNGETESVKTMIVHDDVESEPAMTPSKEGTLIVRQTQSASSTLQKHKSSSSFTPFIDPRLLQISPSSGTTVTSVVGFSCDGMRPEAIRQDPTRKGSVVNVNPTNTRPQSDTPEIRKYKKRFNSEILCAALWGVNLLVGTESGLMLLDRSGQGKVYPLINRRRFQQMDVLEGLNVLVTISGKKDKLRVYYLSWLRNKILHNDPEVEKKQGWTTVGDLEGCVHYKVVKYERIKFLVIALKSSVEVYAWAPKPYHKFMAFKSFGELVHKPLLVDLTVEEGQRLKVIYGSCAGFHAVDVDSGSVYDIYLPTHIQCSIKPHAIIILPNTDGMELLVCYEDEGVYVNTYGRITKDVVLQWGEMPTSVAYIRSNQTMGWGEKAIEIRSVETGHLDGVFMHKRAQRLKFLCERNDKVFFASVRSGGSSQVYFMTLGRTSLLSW

[9] = molecular target: Cyclin-dependent kinase 8 (Homo sapiens) (UniProt P49336); assay: Inhibition of CDK8 Lys2 labeling site in human A-375 cells at 0.05 uM by KiNativ Profiling analysis relative to control; assay type: cell-based
[10] = molecular target: Mitogen-activated protein kinase 14 (Homo sapiens, UniProt Q16539); assay: Inhibition of p38 alpha Lys2 labeling site in human A-375 cells at 0.05 uM by KiNativ Profiling analysis relative to control; assay type: cell-based
[11] = molecular target: T1, Serine/threonine-protein kinase Nek9 (Homo sapiens); assay: Inhibition of NEK9 Lys1 labeling site harbouring TEDDSLVVWKEVDLTR in human A-375 cells at 0.5 uM by KiNativ Profiling analysis relative to control; assay type: cell-based
[12] = molecular target: T2, Serine/threonine-protein kinase 3 (Homo sapiens) (UniProt Q13188); assay: Inhibition of MST2 Lys2 labeling site harbouring DIKAGNILLNTEGHAK in human A-375 cells at 0.05 uM by KiNativ Profiling analysis relative to control; assay type: cell-based
T2 sequence (whole entry): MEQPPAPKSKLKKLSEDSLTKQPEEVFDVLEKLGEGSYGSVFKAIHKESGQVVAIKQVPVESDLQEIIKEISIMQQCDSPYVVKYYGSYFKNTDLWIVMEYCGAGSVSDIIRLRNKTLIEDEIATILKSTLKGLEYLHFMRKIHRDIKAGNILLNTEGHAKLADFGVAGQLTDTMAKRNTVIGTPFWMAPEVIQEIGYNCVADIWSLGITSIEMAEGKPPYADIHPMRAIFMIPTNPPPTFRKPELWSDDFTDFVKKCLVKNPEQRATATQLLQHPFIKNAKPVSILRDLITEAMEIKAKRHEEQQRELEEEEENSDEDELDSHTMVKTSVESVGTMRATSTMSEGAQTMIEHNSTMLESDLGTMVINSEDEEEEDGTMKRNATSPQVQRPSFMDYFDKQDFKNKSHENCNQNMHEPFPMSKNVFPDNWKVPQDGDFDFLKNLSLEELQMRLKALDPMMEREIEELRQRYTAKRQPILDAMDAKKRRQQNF

[13] = molecular target: 5'-AMP-activated protein kinase catalytic subunit alpha-1 (Homo sapiens) (UniProt Q13131); assay: Inhibition of AMPKa1 Lys1 labeling site in human A-375 cells at 5 uM by KiNativ Profiling analysis relative to control; assay type: cell-based; in short: as §1
Sequence of 5'-AMP-activated protein kinase catalytic subunit alpha-1 (Homo sapiens) (Q13131 whole entry, looked up): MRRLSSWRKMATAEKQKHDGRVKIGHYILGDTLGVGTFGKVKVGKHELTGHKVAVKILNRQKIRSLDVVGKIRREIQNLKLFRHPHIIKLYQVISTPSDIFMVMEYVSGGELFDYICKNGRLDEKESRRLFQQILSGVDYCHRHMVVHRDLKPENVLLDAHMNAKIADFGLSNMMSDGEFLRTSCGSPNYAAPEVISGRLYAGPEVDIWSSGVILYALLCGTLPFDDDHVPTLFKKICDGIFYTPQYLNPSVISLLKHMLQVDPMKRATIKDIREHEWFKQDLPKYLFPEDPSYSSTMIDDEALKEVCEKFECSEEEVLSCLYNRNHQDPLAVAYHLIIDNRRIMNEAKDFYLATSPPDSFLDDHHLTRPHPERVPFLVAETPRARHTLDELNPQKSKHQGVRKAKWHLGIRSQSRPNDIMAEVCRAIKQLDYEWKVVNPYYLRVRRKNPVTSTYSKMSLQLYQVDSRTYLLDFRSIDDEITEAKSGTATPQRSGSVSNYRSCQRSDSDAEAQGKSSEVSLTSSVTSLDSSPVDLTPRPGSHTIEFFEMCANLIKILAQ

[14] = molecular target: Mitogen-activated protein kinase 8 (Homo sapiens, UniProt P45983); assay: Inhibition of JNK1 Lys2 labeling site in human A-375 cells at 0.05 uM by KiNativ Profiling analysis relative to control; assay type: cell-based
Sequence of Mitogen-activated protein kinase 8 (P45983 whole entry): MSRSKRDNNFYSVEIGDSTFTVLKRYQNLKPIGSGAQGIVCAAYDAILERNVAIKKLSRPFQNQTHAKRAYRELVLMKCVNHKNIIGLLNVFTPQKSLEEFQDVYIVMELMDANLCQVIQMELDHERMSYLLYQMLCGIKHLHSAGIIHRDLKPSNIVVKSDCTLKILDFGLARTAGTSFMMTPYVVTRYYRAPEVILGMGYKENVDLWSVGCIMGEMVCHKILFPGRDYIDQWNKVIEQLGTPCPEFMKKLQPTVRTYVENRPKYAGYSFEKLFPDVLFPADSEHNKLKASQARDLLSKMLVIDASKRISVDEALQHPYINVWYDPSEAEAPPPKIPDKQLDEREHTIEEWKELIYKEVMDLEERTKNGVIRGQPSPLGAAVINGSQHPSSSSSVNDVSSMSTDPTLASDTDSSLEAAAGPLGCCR

SMILES | inhibition [1] [%] | inhibition [2] [%] | inhibition [3] [%] | inhibition [4] [%] | inhibition [5] [%] | inhibition [6] [%] | inhibition [7] [%] | inhibition [8] [%] | inhibition [9] [%] | inhibition [10] [%] | inhibition [11] [%] | inhibition [12] [%] | inhibition [13] [%] | inhibition [14] [%]
CNc1cc(Oc2cc(C(=O)Nc3cc(N4CCN(C)CC4)cc(C(F)(F)F)c3)ccc2C)ncn1 | 48.4 | 7.9 | – | – | – | – | – | – | – | – | – | – | – | –
CCN1CCN(Cc2ccc(NC(=O)c3ccc(C)c(Oc4ccnc5[nH]ccc45)c3)cc2C(F)(F)F)CC1 | – | – | -1 | 8.1 | 41.3 | 87 | 6.8 | 70.8 | 32.1 | 4.2 | -1.5 | 4.7 | 11.6 | 50.3
CNc1cc(Oc2cc(C(=O)Nc3cc(-n4cnc(C)c4)cc(C(F)(F)F)c3)ccc2C)ncn1 | 51.8 | 0.3 | – | – | – | – | – | – | – | – | – | – | – | –
CCN1CCN(Cc2ccc(NC(=O)c3ccc(C)c(/C=C/c4cnc5[nH]ccc5c4OC)c3)cc2C(F)(F)F)CC1 | – | – | 15 | -4.6 | 11.9 | 27.8 | 14 | 48.1 | -9.4 | 59.4 | -5 | -7 | 37 | 23.9
